Assay: Toxicity liver stage against HepG2, at 10uM
Type: cell-based
Parameters: test concentration 10 uM, cell line HepG2-A16-CD81EGFP
Conditions: human, HepG2-A16-CD81EGFP cells; read-out: INHIBITION
Procedure, shortened: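 Uninfected HepG2-A16-CD81EGFP cells, 3 × 10^3 per well, 1536-well, plated on prespotted compound at 10 μM final, parasite-free screening media added to match infected plates; puromycin 10 μM positive, DMSO 0.5% negative; run in parallel with 48 h PbLuc assay at 37 °C, 5% CO2; viability by CellTiter-Glo luminescence, normalized to controls.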

Compound	cytotoxicity at 10 µM [%]
CCOc1cc2c(cc1C(=O)O)CCC2	-18.6
CC(C)N(C)Cc1cncc2c1CCN(C(=O)c1ccc[nH]1)C2	3.73
O=C(CCn1cccn1)NCCOc1ccc2c(c1)OCO2	-5.01
O=C(CCc1n[nH]c2c1CCCC2)N1C[C@H]2CC[C@@H](C1)N(CC1CC1)C2	-3.73
CCS(=O)(=O)N1CCc2ccc(NC(=O)Nc3cccc(F)c3)cc21	38.4
OC(CN(Cc1ccccc1)Cc1cscn1)c1cccs1 (stereo not given)	4.74
Cn1ccnc1SCCNC1CCN(c2ncccn2)CC1	-7.63
O=C(c1cnccn1)N1CCc2onc(CN3CCCC3)c2C1	8.7
CN(C)C(=O)CCCn1ccc(NC(=O)NCc2cccc(F)c2)n1	6.85
Cc1nn(C)cc1C1CC(=O)Nc2c1cnn2C (stereo not given)	2.8
CC(C)CN(C)S(=O)(=O)c1ccc(Cl)cc1C#N	-47.2
O=C(c1ccc(-c2cnco2)cc1)N1CCC(Nc2cccnn2)CC1	-0.692
O=c1cc(CN2CCCCC2c2cccc(F)c2)[nH]c2ncnn12 (stereo not given)	-3.46
CC(C)c1ccc(NC(=O)c2ncc(C(N)=O)cc2Cl)cc1	-1.85
COCC1CN(Cc2csc(C)n2)Cc2nccn2C1 (stereo not given)	3.16
O=C(c1ccco1)N1C[C@@H]2[C@@H](C1)OCC(=O)N2Cc1cccnc1	3.04
CN(c1ccncn1)C1CC2(CCN(C(=O)CCc3cccs3)C2)C1 (stereo not given)	-1.34
CN(C)C(=O)Cc1ccc(NC(=O)NC2CCCCC2)cc1	-11.3
Cc1ccc(-c2nc(CN3C[C@@H](C)NC[C@@H]3C)c(C)o2)s1	-11.7
COCCOCCNC(=O)N1CCN(c2ccccc2C#N)CC1	6.39
O=S(=O)(c1cccnc1)N1C[C@H]2CC[C@@H](C1)N(Cc1ccccn1)C2	-0.807
CCOc1ccc(CN(CCOC)c2nc(C)nc3oc(C)nc23)cc1	-30.2
c1cncc(C2COC3(CCN(Cc4cccs4)CC3)C2)c1 (stereo not given)	-0.697

Compound	cytotoxicity at 10 µM [%]
CCc1cnc(CN(C)C2CCN(CC3CCN(C(C)=O)CC3)C2)o1 (stereo not given)	4.84
CN(C)C[C@@H]1CN(C(=O)Cc2cccc(O)c2)C[C@@H]1CO	1.92
CC(C)N1CCOC(CC(=O)N2CCCN(c3ccc(F)cc3)CC2)C1 (stereo not given)	-4.66
O=C(CC1CCCC1)N1CCCC1c1nc(O)cc(-c2ccccn2)n1 (stereo not given)	-3.73
O=C(O)[C@@H]1CN(Cc2cc3c(cc2Cl)OCO3)C[C@H]1C1CC1	0.0851
O=C1NC2(CCN(C(=O)CN3CCOCC3)CC2)Nc2ccc(Cl)cc21	0.961
CCN(CC(=O)NC)S(=O)(=O)N1CCCCCC1	5.04
CCC(=O)N1CCC2(CC1)COCCN2Cc1ccc(F)cc1	-76.5
COc1ccccc1C1(O)CCCN(C(=O)c2ccnn2C(C)C)C1 (stereo not given)	2.59
Cc1ncsc1CN1C[C@@H](OCC2CC2)[C@H]2OCCC[C@H]21	-9.76
NC(=O)NC(=O)Cn1ccc2sccc2c1=O	0.354
COCCN1C[C@H]2[C@@H](C1)N(C(=O)c1cccs1)CC[C@H]2OC	-2.03
Cc1cccc(NC2CCc3c2[nH]c(=O)n(C2CCCCC2)c3=O)c1C (stereo not given)	5.05
CN(C)CCOc1ccc(N(C)S(=O)(=O)c2cnn(C)c2)cc1	-13.3
Cc1cnn(CC2CCCN2Cc2coc(-c3cccc(F)c3)n2)c1 (stereo not given)	1.2
CC[C@@H](c1ccccc1)n1c(CN)n[nH]c1=O	-4.34
CCN1CCN(C(=O)c2ccc(=O)n(C)c2)c2ccccc21	-1.64
Cc1cnnn1Cc1nnn2c1CN(Cc1ccccn1)CCC2	9.73
CCCn1cnnc1CN(C)C(=O)C1CCCN(C2CCN(C)CC2)C1 (stereo not given)	-6.58
Cc1nc(CC(=O)N2CCc3nnc(N(C)C)cc3C2)cs1	-7.07
CCN(Cc1c(C)nn(CC)c1C)S(=O)(=O)c1cn(C)nc1C	7.36
CCN1CCN(CC(=O)N2CCOC(Cc3ccc(OC)cc3)C2)CC1 (stereo not given)	-2.77
